The subject of one assay is Staphylococcus aureus. Kind of assay: Antibacterial activity against Staphylococcus aureus ATCC 25923 after 18 hrs by microdilution method. Type of assay: functional. The settings on record: ATCC 25923, 18 h.
Assay [1] concerns Staphylococcus epidermidis. Put plainly: Antibacterial activity against Staphylococcus epidermidis ATCC 12228 after 18 hrs by microdilution method. The settings on record: ATCC 12228, 18 h. The format is functional. On the technique in general: In broth dilution the organism is exposed to a series of concentrations in liquid medium.
In a further assay the test system is Micrococcus luteus. Kind of assay: Antibacterial activity against Micrococcus luteus ATCC 9341 after 18 hrs by microdilution method. The format is functional. The settings on record: ATCC 9341, 18 h.
A further assay concerns Bacillus subtilis. Kind of assay: Antibacterial activity against Bacillus subtilis ATCC 6633 after 18 hrs by microdilution method. Type of assay: functional. The following applies: ATCC 6633, 18 h.
For assay [2], the target named is 11-beta-hydroxysteroid dehydrogenase 1 (Mus musculus, UniProt P50172). Kind of assay: Inhibition of mouse 11beta-HSD1 expressed in HEK293 cells assessed as [3H]cortisol by scintillation proximity assay. The format is cell-based. An outline of the steps:
(§1)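 IC50 by scintillation proximity assay. Enzyme source was microsomes from HEK293 cells stably transfected with human or murine 11β-HSD1. Microsomes were incubated with NADPH and [3H]-cortisone. Product [3H]-cortisol was captured by a monoclonal antibody coupled to protein A-coated SPA beads. Glycyrrhetinic acid served as positive control.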
In general terms: In a scintillation proximity assay essentially only radioactivity close to the scintillant gives light.

Assay [3] has as its target T1, 11-beta-hydroxysteroid dehydrogenase 1 (Homo sapiens, UniProt P28845). Put plainly: Inhibition of human 11beta-HSD1 expressed in HEK293 cells assessed as [3H]cortisol by scintillation proximity assay. Type of assay: cell-based. The essentials: as §1
Target sequence in this assay (P28845 whole entry): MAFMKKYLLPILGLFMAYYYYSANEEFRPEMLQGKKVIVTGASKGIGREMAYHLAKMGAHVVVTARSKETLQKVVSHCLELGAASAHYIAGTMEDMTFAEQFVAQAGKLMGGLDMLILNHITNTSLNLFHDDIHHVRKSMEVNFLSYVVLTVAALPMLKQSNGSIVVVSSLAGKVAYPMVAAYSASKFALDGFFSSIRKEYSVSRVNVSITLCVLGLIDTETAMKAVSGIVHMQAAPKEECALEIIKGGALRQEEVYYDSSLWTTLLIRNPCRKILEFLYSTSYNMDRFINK
The target of assay [4] is 11-beta-hydroxysteroid dehydrogenase 1 (Mus musculus) (UniProt P50172). Put plainly: Inhibition of mouse 11beta-HSD1 expressed in HEK293 cells assessed as [3H]cortisol at 10 uM by scintillation proximity assay. The format is cell-based. The essentials:
(§2)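 Single-concentration screen at 10 μM by scintillation proximity assay, read as % inhibition. Microsomes were incubated with NADPH and [3H]-cortisone. The [3H]-cortisol formed was captured by a monoclonal antibody on protein A-coated SPA beads. Glycyrrhetinic acid served as positive control.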

In assay [5] the target is T1, 11-beta-hydroxysteroid dehydrogenase 1. Kind of assay: Inhibition of human 11beta-HSD1 expressed in HEK293 cells assessed as [3H]cortisol at 10 uM by scintillation proximity assay. Type of assay: cell-based. An outline of the steps:
as §2
Target sequence in this assay (P28845 whole entry, looked up): as the sequence (P28845 whole entry) above

Usually MIC stands for the least concentration at which growth counts as inhibited. A low value points to a more susceptible organism. As usually defined, the IC50 is the concentration needed to halve the response being measured. One may read the inhibition as the change of the read-out against control, counted positive when it falls.

Each structure is given as a SMILES string. Values after ≈ are worked out from the molar mass of the structure shown.

11-beta-hydroxysteroid dehydrogenase 1 (Mus musculus, UniProt P50172), sequence (P50172 whole entry): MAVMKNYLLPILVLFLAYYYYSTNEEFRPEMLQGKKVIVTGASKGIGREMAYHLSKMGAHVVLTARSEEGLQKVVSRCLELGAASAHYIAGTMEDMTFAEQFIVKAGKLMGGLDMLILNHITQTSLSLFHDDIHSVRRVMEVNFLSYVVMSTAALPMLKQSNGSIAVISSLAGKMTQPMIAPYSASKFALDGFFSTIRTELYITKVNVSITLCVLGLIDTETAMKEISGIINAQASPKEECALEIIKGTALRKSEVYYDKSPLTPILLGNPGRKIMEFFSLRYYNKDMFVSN
11-beta-hydroxysteroid dehydrogenase 1 (Mus musculus), sequence (P50172 whole entry, looked up): as the sequence (P50172 whole entry) above

On to `C=C(C)[C@@H]1CC[C@@H]2[C@]3(CC[C@]4(C)[C@@H]([C@H]5CC[C@@H](C(C)(C)O)OC5)CC[C@@]24C)C[C@]13CCC(=O)O`, for which the minimum inhibitory concentration (MIC) (in the assay with Staphylococcus aureus; in assay [1]; against Micrococcus luteus; with Bacillus subtilis) was over 50 µg/mL in each case.

As to `C=C(C)[C@H](O)CC[C@@H](COC(C)=O)[C@H]1CC[C@@]2(C)[C@@H]3CC[C@@H](C(=C)C)[C@@]4(CCC(=O)O)C[C@@]34CC[C@]12C`, the MIC in the assay with Staphylococcus aureus was over 50 µg/mL; in assay [1], 25 µg/mL (≈ 48.6 µM); with Micrococcus luteus, 12.5 µg/mL (≈ 24.3 µM); with Bacillus subtilis it was 12.5 µg/mL (≈ 24.3 µM).

As to `C=C(C)C(=O)CC[C@@H](COC(C)=O)[C@H]1CC[C@@]2(C)[C@@H]3CC[C@@H](C(=C)C)[C@@]4(CCC(=O)O)C[C@@]34CC[C@]12C`, the MIC in the assay on Staphylococcus aureus is over 50 µg/mL; in assay [1], over 50 µg/mL; in the assay on Micrococcus luteus, over 50 µg/mL; against Bacillus subtilis, 25 µg/mL (≈ 48.8 µM).

In the case of `C=C(C)[C@@H](O)CC[C@@H](COC(C)=O)[C@H]1CC[C@@]2(C)[C@@H]3CC[C@@H](C(=C)C)[C@@]4(CCC(=O)O)C[C@@]34CC[C@]12C`, the MIC with Staphylococcus aureus is over 50 µg/mL; in assay [1] it was 25 µg/mL (≈ 48.6 µM); in the assay on Micrococcus luteus, 12.5 µg/mL (≈ 24.3 µM); in the assay on Bacillus subtilis, 12.5 µg/mL (≈ 24.3 µM).

Consider `C=C(C)[C@@H]1CC[C@@H]2[C@]3(CC[C@]4(C)[C@@H]([C@@H](C/C=C/C(C)(C)O)COC(C)=O)CC[C@@]24C)C[C@]13CCC(=O)O`, for which the MIC with Staphylococcus aureus is 25 µg/mL (≈ 48.6 µM); in assay [1], 12.5 µg/mL (≈ 24.3 µM); in the assay on Micrococcus luteus, 6.3 µg/mL (≈ 12.2 µM); with Bacillus subtilis, 6.3 µg/mL (≈ 12.2 µM). For the same compound, the IC50 was determined as 740 nM in assay [2] and 2300 nM in assay [3]. Further, the inhibition in assay [4] and in assay [5] was over 60% in each case.

As to `C=C(C)[C@@H]1CC[C@@H]2[C@]3(CC[C@]4(C)[C@@H]([C@@H](CCC(=O)O)COC(C)=O)CC[C@@]24C)C[C@]13CCC(=O)O`, in assay [3], the IC50 is 1900 nM. Moreover, the inhibition in assay [4] and in assay [5] was over 60% throughout.

As to `CC1COc2c(N3CCN(C)CC3)c(F)cc3c(=O)c(C(=O)O)cn1c23` (stereo not given) [OFLOXACIN], the MIC worked out at 0.2 µg/mL (≈ 0.553 µM) in the assay with Staphylococcus aureus, 0.2 µg/mL (≈ 0.553 µM) in assay [1], 1.6 µg/mL (≈ 4.43 µM) against Micrococcus luteus and 0.013 µg/mL (≈ 0.036 µM) against Bacillus subtilis.

Take `C=C(C)[C@@H]1CC[C@@H]2[C@]3(CC[C@]4(C)[C@@H]([C@H](C)C/C=C/C(C)(C)O)CC[C@@]24C)C[C@]13CCC(=O)O`: the MIC with Staphylococcus aureus was over 50 µg/mL; in assay [1], over 50 µg/mL; against Micrococcus luteus, 6.3 µg/mL (≈ 13.8 µM); with Bacillus subtilis, 3.1 µg/mL (≈ 6.79 µM).

`C=C(C)[C@@H]1CC[C@@H]2[C@]3(CC[C@]4(C)[C@@H]([C@H](C)CC[C@H](O)C(C)(C)O)CC[C@@]24C)C[C@]13CCC(=O)O`: the minimum inhibitory concentration (MIC) against Staphylococcus aureus is over 50 µg/mL; in assay [1], over 50 µg/mL; against Micrococcus luteus, 50 µg/mL (≈ 105 µM); with Bacillus subtilis, 50 µg/mL (≈ 105 µM).

`C=C(C)[C@@H]1CC[C@@H]2[C@]3(CC[C@]4(C)[C@@H]([C@H]5CC[C@H](C(C)(C)O)OC5)CC[C@@]24C)C[C@]13CCC(=O)O`: the MIC in the assay with Staphylococcus aureus was 25 µg/mL (≈ 52.9 µM); in assay [1], 12.5 µg/mL (≈ 26.4 µM); with Micrococcus luteus, 3.1 µg/mL (≈ 6.56 µM); against Bacillus subtilis, 6.3 µg/mL (≈ 13.3 µM). Besides, the IC50 in assay [2] was 240 nM; in assay [3], 1900 nM. Moreover, the inhibition in assay [4] and in assay [5] was over 60% throughout.

`C=C(C)[C@H](O)CC[C@@H](CO)[C@H]1CC[C@@]2(C)[C@@H]3CC[C@@H](C(=C)C)[C@@]4(CCC(=O)O)C[C@@]34CC[C@]12C`: the minimal inhibitory concentration (MIC) was 25 µg/mL (≈ 52.9 µM) with Staphylococcus aureus, 25 µg/mL (≈ 52.9 µM) in assay [1], 12.5 µg/mL (≈ 26.4 µM) against Micrococcus luteus and 6.3 µg/mL (≈ 13.3 µM) against Bacillus subtilis. The IC50 in assay [2] is 990 nM; in assay [3], 1400 nM. The inhibition in assay [4] and in assay [5] was over 60% throughout.

These data come from ChEMBL document CHEMBL3351840, “Lithocarpic Acids A-N, 3,4-seco-Cycloartane Derivatives from the Cupules of Lithocarpus polystachyus” (J Nat Prod, 2014).
